Screening results: PubChem, several laboratories
A selection: hits, their analogues and other compounds. The true share with any hit is near 7.4%.
Jurkat viability = cytotoxicity toward Jurkat T cells, primary screen, cytotoxicity control, cell-based, Jurkat E6.1, 60K MLSMR library; Jurkat E6.1 viability, ATP luminescence, 48 h; inhibition, % at 4 µM; 1.2% of 56,000 active; AID 463, 2006;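 active = inhibition above the mean inhibition of all tested compounds plus 3 SD, cut at about 28% in these data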
M1 ag = M1 muscarinic receptor agonists, primary screen, CHO-M1 cells, Fluo-4 calcium, agonist mode; Fluo-4 calcium fluorescence; active compounds read high; B-score at 10 µM; 3% of 64,000 active; AID 626, 2007;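 active = fluorescence rise, raw or as B-score row- and column-corrected plate score, outside the 99.7% band of its plate's samples, either direction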
S1P1 ag pot = S1P1 agonists and agonism potentiators, primary screen, cell-based, primary and confirmation screens, CRE-bla reporter. AID 449, 2006. 0.57% of 56,000 active. activation, % at 9.5 µM. S1P1 CRE-bla cells, forskolin, beta-lactamase FRET, potentiator mode; S1P1 agonist co-added at EC20, 2 nM; 100% = saturating reference agonist, 0% = basal. Sphingosine 1-phosphate receptor 1 (Homo sapiens), P21453;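 active = activation above a cutoff set at the mean activation of all tested compounds plus 3 SD, cut at about 54% in these data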;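 note: forskolin at 4 µM as EC80 and the EC20 agonist is SEW2871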
JNK3 blocker = JNK3 kinase activity inhibitors, primary screen, biochemical, human, purified enzyme | Mitogen-activated protein kinase 10 (Homo sapiens), P53779 | HTS | inhibition, % at 8 µM | 0.61% of 60,000 active | AID 746, 2007; in the data active = inhibition above about 17%
S1P3 ag = human S1P3 receptor agonists, primary screen, cell-based, primary and confirmation, NFAT-BLA reporter | activation, % at 4.5 µM | AID 373, 2006 | 0.1% of 60,000 active | Sphingosine 1-phosphate receptor 3 (Homo sapiens), Q99500 | S1P3 NFAT-BLA reporter cells, agonism, FRET ratio; relative to 1 µM S1P, basal subtracted;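 active = activation above the screen-wide mean plus 3 SD, cut at about 4.5% in these data, passing the limit was not always enough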
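Material: Human S1P3 NFAT-BLA reporter CHO cells | Incubation: Overnight plating, 4 h compound 37 °C, 2 h substrate RT | Signal: FRET β-lactamase substrate fluorescence, excitation 405 nm, 460/535 nm emission ratio, background-subtracted | Compound: 4.5 µM final, single dose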
M1 antag = antagonists of rat M1 muscarinic receptor. B-score at 10 µM. CHO-M1 cells, Fluo-4 calcium, ACh EC80 antagonist mode; active compounds read low. AID 628, 2007. 3.4% of 64,000 active;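 active = calcium fluorescence response, raw or row-and-column corrected B-score, differing from the plate sample mean either way at a set confidence level, mostly lower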
M1 agonist conf = rat M1 muscarinic receptor agonists, confirmation, CHO-M1 cells, Fluo-4 calcium, duplicate retest; shares compounds with M1 ag; Fluo-4 calcium fluorescence, agonist mode; actives lie on both sides; fluorescence change (max-min) at 10 µM; 19% of 1,700 active;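 active = fluorescence change differs from the solvent-only DMSO control mean at a set confidence level in both duplicate runs; inconclusive = differs from solvent-only control mean in just one of two runs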;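 note: an EC20 dose of acetylcholine follows compound addition during the same imaging run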
M4 ag counter = agonist activity at rat M4 receptor, confirmation, counter-screen for M1 allosteric modulator project, cell-based, agonist mode; 9% of 1,700 active; CHO M4/Gqi5 cells, Fluo-4 calcium fluorescence; actives lie on both sides; fluorescence change (max-min) at 10 µM; shares compounds with M1 ag;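 active = fluorescence change differing from the plate's solvent-only control wells at 99.7% confidence in both duplicates, whether higher or lower; inconclusive = differs from solvent controls in only one of two duplicates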
Target sequence (P08485 whole entry, looked up): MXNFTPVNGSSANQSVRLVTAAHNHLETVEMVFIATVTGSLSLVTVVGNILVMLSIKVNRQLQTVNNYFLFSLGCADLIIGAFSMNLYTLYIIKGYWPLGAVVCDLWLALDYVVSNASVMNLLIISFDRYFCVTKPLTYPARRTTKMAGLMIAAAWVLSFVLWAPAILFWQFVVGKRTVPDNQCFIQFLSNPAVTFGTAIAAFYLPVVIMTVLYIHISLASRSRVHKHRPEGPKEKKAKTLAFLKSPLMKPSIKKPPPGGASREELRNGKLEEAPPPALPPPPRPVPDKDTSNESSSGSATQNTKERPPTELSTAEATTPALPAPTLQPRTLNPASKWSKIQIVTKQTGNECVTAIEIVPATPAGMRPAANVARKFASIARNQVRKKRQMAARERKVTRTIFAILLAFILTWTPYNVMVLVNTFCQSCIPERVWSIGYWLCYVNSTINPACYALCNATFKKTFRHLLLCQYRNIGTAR
Numbers stand for hits.

C=CCOC(=O)c1sc(N2C(=O)c3oc4ccccc4c(=O)c3C2c2ccco2)nc1C (stereo not drawn) was read as Jurkat viability inactive, M1 ag inactive, S1P1 ag pot inactive, JNK3 blocker inactive, S1P3 ag inactive and M1 antag inactive.
`CCOP(=O)(c1ccc(N(C)C)cc1)C(O)c1c(Cl)cccc1Cl` (stereo not drawn) gave Jurkat viability inactive, M1 ag 8.03, S1P1 ag pot inactive, JNK3 blocker inactive, S1P3 ag inactive, M1 antag inactive, M1 agonist conf inconclusive and M4 ag counter inactive.
For Cc1ccc2[nH]c3c(c2c1)CN(C(=O)CN1CCN(c2cccc(C)c2C)CC1)CC3 the results were Jurkat viability inactive, M1 ag -2.96, S1P1 ag pot inactive, JNK3 blocker inactive, S1P3 ag inactive, M1 antag inactive, M1 agonist conf inactive and M4 ag counter inactive.
`COC(=O)c1ccc2c(c1)N(Cc1ccccc1F)C(=O)c1ccccc1S2=O` (stereo not drawn) gave Jurkat viability inactive, M1 ag 4.89, S1P1 ag pot inactive, JNK3 blocker inactive, S1P3 ag inactive, M1 antag inactive, M1 agonist conf inconclusive and M4 ag counter inactive.
Screening O=C(NCc1ccco1)c1ccc(CS(=O)(=O)Cc2ccc(Cl)cc2)o1 returned Jurkat viability inactive, M1 ag inactive, S1P1 ag pot inactive, JNK3 blocker inactive, S1P3 ag inactive and M1 antag inactive.
CCC(=NC(C)c1ccccc1)c1c(O)n(C)c(=O)n(C)c1=O (stereo not drawn) was read as Jurkat viability 53.9, M1 ag 3.84, S1P1 ag pot inactive, JNK3 blocker inactive, S1P3 ag inactive, M1 antag inactive, M1 agonist conf inactive and M4 ag counter inactive.
COCCn1nnnc1C(c1cccc(OC)c1OC)N1CCN(C2CCCCC2)CC1 (stereo not drawn) was read as Jurkat viability inactive, M1 ag 18, S1P1 ag pot inactive, JNK3 blocker inactive, S1P3 ag inactive, M1 antag inactive, M1 agonist conf inconclusive and M4 ag counter inactive.
`CCOC(=O)c1cc2c(=O)n3cccc(C)c3nc2n(CCOC)c1=NC(=O)c1ccncc1` gave Jurkat viability inactive, M1 ag inactive, S1P1 ag pot inactive, JNK3 blocker inactive, S1P3 ag inactive and M1 antag inactive.
`O=C(O)c1ccc(CSCc2ccccc2F)o1` gave Jurkat viability inactive, M1 ag 6.81, S1P1 ag pot inactive, JNK3 blocker inactive, S1P3 ag inactive, M1 antag inactive, M1 agonist conf inactive and M4 ag counter inactive.
Screening CC(=O)N1CCc2cc(S(=O)(=O)NCCN3CCC(C)CC3)ccc21 returned M1 ag inactive and M1 antag inactive.
For COc1ccc(Cl)cc1NC(=O)CN1CCC(n2nnc3cc(F)ccc32)CC1 the results were Jurkat viability inactive, M1 ag inactive, S1P1 ag pot inactive, JNK3 blocker inactive, S1P3 ag inactive and M1 antag inactive.
CCN(CC)CCNC(=O)CS(=O)Cc1nc(-c2ccc(C)cc2)oc1C (stereo not drawn) was read as Jurkat viability inactive, M1 ag inactive, S1P1 ag pot inactive, JNK3 blocker inactive, S1P3 ag inactive and M1 antag inactive.
Screening Cc1cccc(-c2noc(Cc3ccccc3)n2)c1 returned Jurkat viability inactive, M1 ag inactive, S1P1 ag pot inactive, JNK3 blocker inactive, S1P3 ag inactive and M1 antag inactive.
c1ccc2c(CCNc3ncnc4nc[nH]c34)c[nH]c2c1 was read as Jurkat viability 88, M1 ag 3.9, S1P1 ag pot inactive, JNK3 blocker inactive, S1P3 ag inactive, M1 antag inactive, M1 agonist conf inactive and M4 ag counter inactive.
For Oc1ccc2[nH]cnc2c1CN1CCCCC1 the results were Jurkat viability inactive, M1 ag inactive, S1P1 ag pot inactive, JNK3 blocker inactive, S1P3 ag inactive and M1 antag inactive.
For Cc1oc(-c2ccc(Cl)cc2)nc1CN1CCC(C(=O)N2CCc3ccccc3C2)CC1 the results were Jurkat viability inactive, M1 ag 5.72, S1P1 ag pot inactive, JNK3 blocker inactive, S1P3 ag inactive, M1 antag -3.68, M1 agonist conf inconclusive and M4 ag counter inactive.
`Cc1ccc(S(=O)(=O)Cc2ccc(C(=O)N3CCN(c4cc(C)ccc4C)CC3)o2)cc1` gave Jurkat viability inactive, M1 ag inactive, S1P1 ag pot inactive, JNK3 blocker inactive, S1P3 ag inactive and M1 antag inactive.
C=CCn1cnc2c(c1=O)c1nc3ccccc3nc1n2/N=C/c1cc(OC)c(OC)c(OC)c1 was read as Jurkat viability inactive, M1 ag 11.1, S1P1 ag pot inactive, JNK3 blocker inactive, S1P3 ag inactive, M1 antag -2.16, M1 agonist conf -32.7 and M4 ag counter inactive.
For CCOC(=O)c1ccc(S(=O)(=O)Nc2cc(C(C)(C)C)no2)cc1 the results were Jurkat viability inactive, M1 ag 7.6, S1P1 ag pot inactive, JNK3 blocker inactive, S1P3 ag inactive, M1 antag inactive, M1 agonist conf inactive and M4 ag counter inactive.
O=C(CCCn1c(=O)c2sccc2n(CC(=O)OCc2ccccc2)c1=O)NCc1ccco1 was read as Jurkat viability inactive, M1 ag 4.68, S1P1 ag pot inactive, JNK3 blocker inactive, S1P3 ag inactive, M1 antag inactive, M1 agonist conf -28.4 and M4 ag counter -72.1.
Screening CCOC(=O)N1CCN(CC(=O)N2c3ccccc3CC2C)CC1 (stereo not drawn) returned Jurkat viability inactive, M1 ag 3.33, S1P1 ag pot inactive, JNK3 blocker inactive, S1P3 ag inactive, M1 antag inactive, M1 agonist conf inactive and M4 ag counter inactive.
`Nc1cccc2c1C(=O)N(C(=O)c1ccc(S(=O)(=O)N3CCCCCC3)cc1)C2=O` gave M1 ag 7.5, M1 antag inactive, M1 agonist conf inactive and M4 ag counter inactive.
Screening Cn1c(CC2C(=O)Nc3ccc(Br)cc32)nc2ccccc2c1=O (stereo not drawn) returned Jurkat viability inactive, M1 ag 2, S1P1 ag pot inactive, JNK3 blocker inactive, S1P3 ag inactive, M1 antag inactive, M1 agonist conf inconclusive and M4 ag counter inactive.
